Our source for the Activity values is ChEMBL document CHEMBL1150856, “Trypanocidal withanolides and withanolide glycosides from Dunalia brachyacantha” (2001).

For assay [1], the system named is Shigella flexneri. The assay is described as follows: Antibacterial activity against Shigella flexneri […] at 0.0625 mg/mL after 18 hrs. Format: functional, organism-based.
The test system of assay [2] is Staphylococcus aureus. The assay is described as follows: Antibacterial activity against Staphylococcus aureus ATCC 25923/6538 at 0.0625 mg/mL after 18 hrs. Format: functional, organism-based.
The subject of the next assay is Escherichia coli. As to the kind of experiment: Antibacterial activity against Escherichia coli ATCC 8739 at 0.0312 mg/mL after 18 hrs. Format: functional, organism-based.
In assay [3] the test system is Shigella flexneri. As to the kind of experiment: Antibacterial activity against Shigella flexneri […] at 0.0312 mg/mL after 18 hrs. Format: functional, organism-based.
In assay [4] the test system is Staphylococcus aureus. As to the kind of experiment: Antibacterial activity against Staphylococcus aureus ATCC 25923/6538 at 0.0312 mg/mL after 18 hrs. The format is functional, organism-based.
Another assay has as its system Bacillus subtilis. As to the kind of experiment: Antibacterial activity against Bacillus subtilis ATCC 6633 at 0.0312 mg/mL after 18 hrs. The format is functional, organism-based.
Assay [5] concerns Leishmania amazonensis. The assay is described as follows: Antiparasitic activity against Leishmania amazonensis IFLA/BR/67/PH8 at 50 ug/mL after 72 hrs. Format: functional, organism-based. The procedure, abridged:
(§1)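 Promastigotes at 50 000 parasites/mL, 27 °C, 72 h, with compound at final 50, 25, 10, 1 and 0.1 μg/mL. Compound dissolved in medium plus DMSO (final DMSO under 0.1%) and filter-sterilised (0.22 μm). Triplicate wells. Activity was judged by inverted phase-contrast microscopy of a culture drop against untreated and pentamidine controls.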

The test system of assay [6] is Leishmania braziliensis. The assay is described as follows: Antiparasitic activity against Leishmania braziliensis MHOM/BR/75/M2903 at 50 ug/mL after 72 hrs. Format: functional, organism-based. The procedure, abridged: as §1
In assay [7] the test system is Leishmania donovani. The assay is described as follows: Antiparasitic activity against Leishmania donovani MHOM/IN/83/HS70 at 50 ug/mL after 72 hrs. Format: functional, organism-based. The procedure, abridged: as §1
Assay [8] has as its system Trypanosoma cruzi. The assay is described as follows: Antiparasitic activity against Trypanosoma cruzi Tulahuen epimastigotes at 50 ug/mL after 48 hrs. The format is functional. An outline of the steps:
(§2)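 Epimastigotes in LIT medium with 10% fetal calf serum, inoculum 10⁶ cells/mL, 28 °C. Samples were dissolved in DMSO and medium to final 50, 20, 10, 1 and 0.1 μg/mL (final DMSO under 0.5%). Triplicate. After 48 h, parasites were counted by haemocytometer and compared with untreated and pentamidine controls.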

Assay [9] deals with Leishmania amazonensis. The assay is described as follows: Antiparasitic activity against Leishmania amazonensis IFLA/BR/67/PH8 at 25 ug/mL after 72 hrs. Format: functional, organism-based. The procedure, abridged:
as §1

The test system of assay [10] is Leishmania braziliensis. As to the kind of experiment: Antiparasitic activity against Leishmania braziliensis MHOM/BR/75/M2903 at 25 ug/mL after 72 hrs. Format: functional, organism-based. The procedure, abridged:
as §1

In assay [11] the test system is Leishmania donovani. As to the kind of experiment: Antiparasitic activity against Leishmania donovani MHOM/IN/83/HS70 at 25 ug/mL after 72 hrs. Format: functional, organism-based. The procedure, abridged: as §1
The subject of assay [12] is Trypanosoma cruzi. The assay is described as follows: Antiparasitic activity against Trypanosoma cruzi Tulahuen epimastigotes at 25 ug/mL after 48 hrs. The format is functional.
Assay [13] has as its system Leishmania amazonensis. As to the kind of experiment: Antiparasitic activity against Leishmania amazonensis IFLA/BR/67/PH8 at 10 ug/mL after 72 hrs. Format: functional. An outline of the steps:
as §1

Assay [14] relates to Leishmania braziliensis. As to the kind of experiment: Antiparasitic activity against Leishmania braziliensis MHOM/BR/75/M2903 at 10 ug/mL after 72 hrs. The format is functional. The procedure, abridged: as §1
Assay [15] has as its system Leishmania donovani. The assay is described as follows: Antiparasitic activity against Leishmania donovani MHOM/IN/83/HS70 at 10 ug/mL after 72 hrs. The format is functional. The procedure, abridged: as §1
The subject of assay [16] is Trypanosoma cruzi. As to the kind of experiment: Antiparasitic activity against Trypanosoma cruzi Tulahuen epimastigotes at 10 ug/mL after 48 hrs. Format: functional. An outline of the steps: as §2
The subject of assay [17] is Leishmania amazonensis. As to the kind of experiment: Antiparasitic activity against Leishmania amazonensis IFLA/BR/67/PH8 at 1 ug/mL after 72 hrs. The format is functional. An outline of the steps:
as §1

In assay [18] the test system is Leishmania braziliensis. The assay is described as follows: Antiparasitic activity against Leishmania braziliensis MHOM/BR/75/M2903 at 1 ug/mL after 72 hrs. Format: functional. An outline of the steps:
as §1

The test system of assay [19] is Leishmania donovani. As to the kind of experiment: Antiparasitic activity against Leishmania donovani MHOM/IN/83/HS70 at 1 ug/mL after 72 hrs. Format: functional. The procedure, abridged: as §1
The test system of assay [20] is Trypanosoma cruzi. The assay is described as follows: Antiparasitic activity against Trypanosoma cruzi Tulahuen epimastigotes at 1 ug/mL after 48 hrs. The format is functional. The procedure, abridged:
as §2

The test system of assay [21] is Leishmania amazonensis. As to the kind of experiment: Antiparasitic activity against Leishmania amazonensis IFLA/BR/67/PH8 at 0.1 ug/mL after 72 hrs. Format: functional. An outline of the steps:
as §1

In assay [22] the test system is Leishmania braziliensis. The assay is described as follows: Antiparasitic activity against Leishmania braziliensis MHOM/BR/75/M2903 at 0.1 ug/mL after 72 hrs. Format: functional. The procedure, abridged:
as §1

Assay [23] relates to Leishmania donovani. As to the kind of experiment: Antiparasitic activity against Leishmania donovani MHOM/IN/83/HS70 at 0.1 ug/mL after 72 hrs. The format is functional. An outline of the steps: as §1
The subject of assay [24] is Trypanosoma cruzi. As to the kind of experiment: Antiparasitic activity against Trypanosoma cruzi Tulahuen epimastigotes at 0.1 ug/mL after 48 hrs. The format is functional. An outline of the steps: as §2

Activity calls are given as the source filed them. The calls are words filed in the database; no cut-off is given here.

On to `CC(=O)OC[C@]12CC[C@H]3[C@@H](CC=C4[C@@H](O)C=CC(=O)[C@@]43C)[C@@H]1CC[C@@H]2[C@@](C)(O)[C@H]1CC(C)=C(C)C(=O)O1`, for which the outcome in the assay on Shigella flexneri [1], in the assay on Staphylococcus aureus [2], in the assay on Escherichia coli, in the assay on Shigella flexneri [3], in the assay with Staphylococcus aureus [4] and in the assay with Bacillus subtilis was inactive. Moreover, the outcome in the assay with Leishmania amazonensis [5], in the assay on Leishmania braziliensis [6], in the assay on Leishmania donovani [7], with Trypanosoma cruzi [8], with Leishmania amazonensis [9] and in the assay with Leishmania braziliensis [10] was Active. For the same compound, the result in the assay with Leishmania donovani [11], in the assay with Trypanosoma cruzi [12], with Leishmania amazonensis [13], in the assay on Leishmania braziliensis [14] and in the assay on Leishmania donovani [15] was Active. In addition, the Activity in the assay on Trypanosoma cruzi [16] is on record as 75%; with Leishmania amazonensis [17], 75%; in the assay with Leishmania braziliensis [18], 50%; with Leishmania donovani [19] it was 75%; in the assay on Trypanosoma cruzi [20], 0%; with Leishmania amazonensis [21] it was 0%. Further, the Activity with Leishmania braziliensis [22], with Leishmania donovani [23] and in the assay on Trypanosoma cruzi [24] was 0% throughout.

Regarding `N=C(N)c1ccc(OCCCCCOc2ccc(C(=N)N)cc2)cc1`, the outcome with Leishmania amazonensis [13], with Leishmania braziliensis [14], in the assay on Leishmania donovani [15] and in the assay with Trypanosoma cruzi [16] was Active.

In the case of `CC(=O)OC[C@]12CC[C@H]3[C@@H](C[C@H]4O[C@]45[C@@H](O)C=CC(=O)[C@]35C)[C@@H]1CC[C@@H]2[C@@](C)(O)[C@H]1CC(C)=C(C)C(=O)O1`, the result in the assay on Leishmania amazonensis [5], in the assay on Leishmania braziliensis [6], in the assay with Leishmania donovani [7], with Leishmania amazonensis [9], in the assay on Leishmania braziliensis [10] and in the assay with Leishmania donovani [11] was Active. For the same compound, the Activity in the assay on Trypanosoma cruzi [8] is given as 50%; with Trypanosoma cruzi [12] it was 0%; in the assay with Leishmania amazonensis [13], 75%; in the assay on Leishmania braziliensis [14], 50%; in the assay with Leishmania donovani [15], 75%; in the assay with Trypanosoma cruzi [16] it was 0%.
